Experimental data published in ChEMBL document CHEMBL1155114, “Kadcoccilactones A-J, triterpenoids from Kadsura coccinea” (J Nat Prod, 2008).
≈ marks a conversion by molar mass, not a printed value.

Assays:
K562 [1] = experiment: Cytotoxicity against human K562 cells after 72 hrs by SRB assay; assay type: functional, cell-based; conditions: K562, 72 h
Outline: (§1)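 Human tumor cells seeded in 96-well plates 24 h before treatment, then exposed continuously to a range of compound concentrations for 72 h. Inhibition of cell proliferation read by SRB or MTT staining as named in each line. IC50 derived. Adriamycin (ADR) included as positive control.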

K562 [2] = experiment: Cytotoxicity against human K562 cells after 72 hrs by MTT assay; assay type: functional, cell-based; conditions: K562, 72 h; outline: as §1
Bel-7402 [3] = experiment: Cytotoxicity against human Bel7402 cells after 72 hrs by SRB assay; assay type: functional, cell-based; conditions: Bel-7402, 72 h; outline: as §1
Bel-7402 [4] = experiment: Cytotoxicity against human Bel7402 cells after 72 hrs by MTT assay; assay type: functional, cell-based; conditions: Bel-7402, 72 h; outline: as §1
A549 [5] = experiment: Cytotoxicity against human A549 cells after 72 hrs by SRB assay; assay type: functional; outline: as §1
A549 [6] = experiment: Cytotoxicity against human A549 cells after 72 hrs by MTT assay; assay type: functional, cell-based; conditions: A549, 72 h; outline: as §1

SMILES	IC50 (K562 [1])	IC50 (K562 [2])	IC50 (Bel-7402 [3])	IC50 (Bel-7402 [4])	IC (A549 [5])	IC50 (A549 [6])
CC(=O)O[C@H]1CC([C@H](C)[C@H](O)[C@@H]2C[C@H](C)C(=O)O2)=C2CC[C@]3(O)C[C@]45OC(=O)C[C@@]4(O)OC(C)(C)[C@@H]5CC[C@H]3[C@]21C [KADCOCCILACTONE F]	> 100 µg/mL	> 100 µg/mL	> 100 µg/mL	> 100 µg/mL	>100 µg/mL	> 100 µg/mL
CC1=CC([C@H]2O[C@@]34[C@H](C[C@@H]5O[C@@]53[C@@H]3[C@H](O)C[C@H]5C(C)(C)O[C@@H]6CC(=O)O[C@@]65C[C@@]3(O)C[C@@H]4O)[C@@H]2C)OC1=O (stereo partly drawn) [KADCOCCILACTONE J]	> 100 µg/mL	> 100 µg/mL	> 100 µg/mL	> 100 µg/mL	>100 µg/mL	> 100 µg/mL
CC1=C[C@H]([C@H](O)[C@H](C)[C@@H]2C[C@H]3O[C@]34[C@@H]3CC[C@@H]5C(C)(C)O[C@H]6CC(=O)O[C@]65C[C@]3(O)CC[C@@]24C)OC1=O [MICRANDILACTONE B]	> 100 µg/mL	> 100 µg/mL	> 100 µg/mL	> 100 µg/mL	>100 µg/mL	> 100 µg/mL
CC(=O)O[C@@H]1C[C@]2(C)[C@@H]([C@H](C)[C@H]3CC=C(C)C(=O)O3)CC[C@@]2(C)CCC[C@H]2C(C)(C)O[C@@H]3CC(=O)O[C@@]32CC1=O [KADSUPHILACTONE A]	50.3 µg/mL (≈ 90 µM)	50.3 µg/mL (≈ 90 µM)	> 100 µg/mL	> 100 µg/mL	96.6 µg/mL	96.6 µg/mL (≈ 173 µM)
COc1cccc2c1C(=O)c1c(O)c3c(c(O)c1C2=O)C[C@@](O)(C(=O)CO)C[C@@H]3O[C@H]1C[C@H](N)[C@H](O)[C@H](C)O1 [DOXORUBICIN]	0.011 µg/mL (≈ 0.0202 µM)	0.011 µg/mL (≈ 0.0202 µM)	0.01 µg/mL (≈ 0.0184 µM)	0.01 µg/mL (≈ 0.0184 µM)	0.025 µg/mL	0.025 µg/mL (≈ 0.046 µM)
CC1=C[C@@H]([C@@H](O)[C@@H](C)[C@H]2CC=C3[C@@H]4CC[C@H]5C(C)(C)O[C@@H]6CC(=O)O[C@@]65C[C@@]4(O)CC[C@@]32C)OC1=O [KADCOCCILACTONE E]	> 100 µg/mL	> 100 µg/mL	> 100 µg/mL	> 100 µg/mL	>100 µg/mL	> 100 µg/mL
CC(=O)O[C@@H]1C[C@H]2C(C)(C)O[C@@H]3CC(=O)O[C@@]32C[C@@]2(O)CC[C@]34O[C@H](C5CC(C)C(=O)O5)[C@@H](C)[C@H]3C[C@H](O)[C@]4(C)[C@H]12 (stereo partly drawn) [KADCOCCILACTONE H]	> 100 µg/mL	> 100 µg/mL	> 100 µg/mL	> 100 µg/mL	>100 µg/mL	> 100 µg/mL
CC1=CC[C@@H]([C@@H](C)[C@@H]2CC[C@@]3(CO)[C@@H]4CC[C@H]5C(C)(C)O[C@@H]6CC(=O)O[C@@]65C[C@@]4(O)CC[C@]23C)OC1=O [KADCOCCILACTONE C]	53.3 µg/mL (≈ 103 µM)	53.3 µg/mL (≈ 103 µM)	> 100 µg/mL	> 100 µg/mL	>100 µg/mL	> 100 µg/mL
CC1=CC[C@@H]([C@@H](C)[C@@H]2CC[C@]3(O)[C@@H]4CC[C@H]5C(C)(C)O[C@@H]6CC(=O)O[C@@]65C[C@@]4(O)CC[C@]23C)OC1=O [KADCOCCILACTONE B]	> 100 µg/mL	> 100 µg/mL	> 100 µg/mL	> 100 µg/mL	>100 µg/mL	> 100 µg/mL
CC1=C[C@@H]([C@@H](O)[C@@H](C)[C@]23CC[C@@]4(CO2)[C@@H]2CC[C@H]5C(C)(C)O[C@@H]6CC(=O)O[C@@]65C[C@@]2(O)CC[C@@]43C)OC1=O [KADCOCCILACTONE G]	> 100 µg/mL	> 100 µg/mL	> 100 µg/mL	> 100 µg/mL	>100 µg/mL	> 100 µg/mL
CC1=CC[C@@H]([C@@H](C)[C@]2(O)CC[C@@]3(C)[C@@H]4CC[C@H]5C(C)(C)O[C@@H]6CC(=O)O[C@@]65C[C@@]4(O)CC[C@@]32C)OC1=O [KADCOCCILACTONE A]	> 100 µg/mL	> 100 µg/mL	36.4 µg/mL (≈ 70.5 µM)	36.4 µg/mL (≈ 70.5 µM)	>100 µg/mL	> 100 µg/mL
CC1=CC[C@@H]([C@@H](C)[C@@H]2CC=C3[C@@H]4CC[C@H]5C(C)(C)O[C@@H]6CC(=O)O[C@@]65C[C@@]4(OC=O)CC[C@@]32C)OC1=O [KADCOCCILACTONE D]	> 100 µg/mL	> 100 µg/mL	> 100 µg/mL	> 100 µg/mL	>100 µg/mL	> 100 µg/mL
CC(=O)O[C@H]1C[C@@H]2[C@H](C)[C@@H](C3CC(C)C(=O)O3)O[C@@]23CC[C@]2(O)C[C@]45OC(=O)C[C@H]4OC(C)(C)[C@@H]5C[C@@H](O)[C@H]2[C@@]13C (stereo partly drawn) [KADCOCCILACTONE I]	> 100 µg/mL	> 100 µg/mL	> 100 µg/mL	> 100 µg/mL	>100 µg/mL	> 100 µg/mL
